Test results: ChEMBL document CHEMBL4138048, “Synthesis of substituted 2H-benzo[e]indazole-9-carboxylate as a potent antihyperglycemic agent that may act through IRS-1, Akt and GSK-3β pathways” (Medchemcomm, 2017)
Activity calls are given as the source filed them. No cut-off for these calls is given here.

Assays:
[1] = tested on: L6; assay: Stimulation of [3H]2-deoxyglucose uptake in rat L6 cells at 10 uM incubated for 16 hrs by scintillation counting method; assay type: functional, cell-based
Outline: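 L6 myotubes incubated with the compound […]; insulin at 100 nM for 20 min served as the positive control. Uptake of ³H-2-deoxyglucose measured and expressed as fold stimulation relative to the control condition.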

[2] = tested on: HepG2; assay: Stimulation of [3H]2-deoxyglucose uptake in human HepG2 cells at 10 uM incubated for 16 hrs by scintillation counting method; assay type: functional, cell-based

For `COC(=O)c1c(SC)cc(-c2ccccc2)c2c1-c1cn(-c3ccccc3)nc1CC2`, the Activity [1] was “inactive”.

With `COC(=O)c1c(SC)cc(-c2ccc(Br)cc2)c2c1-c1cn(-c3ccccc3)nc1CC2` the Activity [1] was “inactive”.

For `COC(=O)c1c(SC)cc(-c2cccs2)c2c1-c1cn(-c3ccccc3)nc1CC2`, the Activity [1] was “inactive”.

In the case of `CN(C)C(=N)NC(=N)N`, the Activity [2] is reported as “Active”.

In the case of `COC(=O)c1c(S(C)(=O)=O)cc(-c2ccc(C)cc2)c2c1-c1cn(-c3ccccc3)nc1CC2`, the Activity [1] is reported as “inactive”.

With `COC(=O)c1c(SC)cc(-c2ccc3ccc4cccc5ccc2c3c45)c2c1-c1cn(-c3ccccc3)nc1CC2` the Activity [1] was “inactive”.
